Measurements reported in ChEMBL document CHEMBL1250446, “Novel targets for Huntington's disease in an mTOR-independent autophagy pathway” (Nat Chem Biol, 2008).
Active and inactive are the calls of the source. The calls are words filed in the database; no cut-off is given here.

What was measured:
PC-12 = assay: Induction of autophagy in rat stable inducible PC12 cells expressing A53T alpha-synuclein assessed as A53T alpha-synuclein clearance at 500 uM after 24 hrs by densitometric analysis; type: functional, cell-based
How it was run: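 Inducible PC12 A53T α-synuclein (HA) cells induced with 1 μg/ml doxycycline for 48 h. Doxycycline then removed for 24 h with compound or DMSO. Remaining protein measured by anti-HA immunoblot, densitometry relative to actin.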

SK-N-SH [1] = assay: Induction of autophagy in human SK-N-SH cells expressing EGFP-HDQ74 assessed as reduction in EGFP-HDQ74 aggregation at 500 uM after 48 hrs by densitometric analysis; type: functional, cell-based
SK-N-SH (Homo sapiens) = assay: Induction of autophagy in human SK-N-SH cells expressing EGFP-HDQ74 assessed as reduction in EGFP-HDQ74 aggregation at 1 uM after 48 hrs by densitometric analysis
Danio rerio [2] = species: Danio rerio; assay: Protection of neurodegeneration in zebrafish Huntington's disease model expressing EGFP-tagged huntingtin exon with EGFP-HDQ71 in rod photoreceptor assessed as decrease in […] aggregation at 3 uM
SK-N-MC [3] = assay: Cytotoxicity against human SK-N-MC cells expressing EGFP-HDQ74 at 1 uM after 48 hrs; type: cell-based
Danio rerio [4] = species: Danio rerio; assay: Protection of neurodegeneration in zebrafish Huntington's disease model expressing EGFP-tagged huntingtin exon with EGFP-HDQ71 in rod photoreceptor assessed as loss of rhodopsin expression at 3 uM
HeLa [5] = assay: Induction of autophagy in human HeLa cells expressing EGFP-LC3 assessed as increase in LC3-2 level at 400 nM in presence of erythro-9-(3-(2-hydroxynonyl)adenine; type: functional, cell-based
Danio rerio [6] = species: Danio rerio; assay: Protection of neurodegeneration in zebrafish Huntington's disease model expressing EGFP-tagged huntingtin exon with EGFP-HDQ71 in rod photoreceptor assessed as induction of rhodopsin expression at 3 uM; type: functional, organism-based
How it was run: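 Zebrafish larvae dark-reared 3–9 d.p.f. with drug in E3, refreshed daily, then lysed in RIPA/DTT. Western blot with anti-rhodopsin (Zpr3, 1:1000), anti-Zpr1 and anti-EGFP antibodies; ECL detection.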

Danio rerio [7] = species: Danio rerio; assay: Protection of neurodegeneration in zebrafish Huntington's disease model expressing EGFP-tagged huntingtin exon with EGFP-HDQ71 in rod photoreceptor assessed as decrease in […] aggregation at 3 uM; type: functional, organism-based
How it was run: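 Transgenic zebrafish larvae raised in PTU to 3 d.p.f., then dark-reared 3–9 d.p.f. with drug in E3 medium (pH 7.2), refreshed daily. Fixed fish were cryosectioned at 12 μm and aggregates counted over 96 μm of the central eye. Means from 10 fish per group; ANOVA with Dunnett's test.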

SK-N-SH [8] = assay: Induction of autophagy in human SK-N-SH cells expressing EGFP-HDQ74/m-calpain assessed as inhibition of EGFP-HDQ74 aggregation at 1 uM after 48 hrs; type: functional, cell-based
Mus musculus = species: Mus musculus; assay: Induction of autophagy in Atg deficient mouse […] expressing EGFP-HDQ74 at 1 uM after 48 hrs; type: functional
SK-N-MC [9] = assay: Induction of autophagy in Atg positive human SK-N-MC cells expressing EGFP-HDQ74 at 1 uM after 48 hrs; type: functional, cell-based
HeLa [10] = assay: Induction of autophagy in human HeLa cells expressing EGFP-LC3 assessed as increase in LC3-2 level at 400 nM; type: functional, cell-based

C=C[C@@]1(C)CC(=O)[C@]2(O)[C@@]3(C)[C@@H](O)CCC(C)(C)[C@@H]3[C@H](O)[C@H](OC(C)=O)[C@@]2(C)O1
Activity (PC-12): inactive
Activity (SK-N-SH [1]): inactive

CCCC(CCC)C(=O)O [VALPROIC ACID]
Activity (SK-N-SH (Homo sapiens)): Active
Activity (Danio rerio [2]): Active
Activity (SK-N-MC [3]): Non-toxic
Activity (Danio rerio [4]): inactive

CCOC(=O)C1=C(C)NC(C)=C(C(=O)OC)C1c1cccc([N+](=O)[O-])c1 (stereo unspecified) [NITRENDIPINE]
Activity (SK-N-SH (Homo sapiens)): Active
Activity (SK-N-MC [3]): Non-toxic

CCCCCC[C@@H]([C@@H](C)O)n1cnc2c(N)ncnc21 (relative stereo)
Activity (HeLa [5]): inactive

Clc1cccc(Cl)c1N=C1NCCN1 [CLONIDINE]
Activity (SK-N-MC [3]): Non-toxic

Clc1cccc(Cl)c1NC1=NCCN1
Activity (SK-N-SH (Homo sapiens)): Active
Activity (Danio rerio [2]): Active
Activity (Danio rerio [6]): Active
Activity (Danio rerio [7]): Active
Activity (Danio rerio [4]): inactive
Activity (SK-N-SH [8]): inactive
Activity (Mus musculus): inactive
Activity (SK-N-MC [9]): Active

COCCOC(=O)C1=C(C)NC(C)=C(C(=O)OC(C)C)C1c1cccc([N+](=O)[O-])c1 (stereo unspecified) [NIMODIPINE]
Activity (SK-N-SH (Homo sapiens)): Active
Activity (SK-N-MC [3]): Non-toxic

CO/C1=C\C(C)=C\[C@@H](C)[C@@H](O)[C@@H](C)C/C(C)=C/C=C/[C@H](OC)[C@@H]([C@@H](C)[C@@H](O)[C@H](C)[C@@]2(O)C[C@@H](O)[C@H](C)[C@@H](C(C)C)O2)OC1=O
Activity (HeLa [10]): Active
